PubChem BioAssay AID492951 (Molecular Libraries Program, Specialized Chemistry Center, …, 2010)
A number with no mark means an inactive call. Activity calls are given as the source filed them.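 How the source made its calls: active means inhibition above 10%; inactive means the rest.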

target: Hexokinase-4 (Homo sapiens) (UniProt P35557); assay: hGlck enzyme activity off-target inhibitors – biochemical, recombinant hGlck, counter-screen for TbHK1 inhibitor project (AID 492951); settings: G6PDH-coupled NADH absorbance 340 nm, at 10 µM; active compounds read high
Procedure, shortened: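 Test system: recombinant human glucokinase, G6PDH-coupled; Medium: pH 7.9 TEA buffer, MgCl2, NAD+; Also added: 20 mM glucose as reaction starter, plus 1 mM ATP; Compound dosing: single final test compound dose of 10 µM; Schedule: 10 min preincubation at room temperature; Measured by: NADH formation by absorbance at 340 nm; Repeats: triplicate.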

Hexokinase-4 (Homo sapiens), sequence (P35557 whole entry, looked up): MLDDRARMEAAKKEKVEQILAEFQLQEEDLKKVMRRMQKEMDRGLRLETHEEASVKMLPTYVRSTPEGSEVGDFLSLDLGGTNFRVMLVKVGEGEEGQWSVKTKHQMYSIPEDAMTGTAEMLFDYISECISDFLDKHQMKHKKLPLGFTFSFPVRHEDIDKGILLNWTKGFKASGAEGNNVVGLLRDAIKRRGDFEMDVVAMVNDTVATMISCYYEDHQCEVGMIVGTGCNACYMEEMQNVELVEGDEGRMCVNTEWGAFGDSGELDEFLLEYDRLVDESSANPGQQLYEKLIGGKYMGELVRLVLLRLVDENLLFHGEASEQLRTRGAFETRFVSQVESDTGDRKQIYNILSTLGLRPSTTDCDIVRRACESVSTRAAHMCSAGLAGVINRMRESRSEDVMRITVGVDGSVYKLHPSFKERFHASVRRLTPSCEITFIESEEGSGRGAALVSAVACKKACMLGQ

Structure (SMILES)	outcome	inhibition
CC(C)(C)c1ccc(C(=O)Nc2cc(Cl)ccc2O)cc1	inactive	–
COc1ccc(-c2cc3ccccc3[nH]2)cc1	–	30.3% (active)
Cc1ccc(NC(=O)Cn2sc3ccccc3c2=O)cc1	–	2.1%
O=C(Cn1sc2ccccc2c1=O)Nc1cccc(I)c1	inactive	–
COc1ccccc1NC(=O)Cn1sc2ccccc2c1=O	–	8.4%
O=C(Cn1sc2ccccc2c1=O)Nc1ccc(Br)cc1	–	33.8% (active)
O=C(Nc1cc(Cl)ccc1C(=O)O)c1ccc(-c2ccccc2)cc1	–	27.6% (active)
COc1ccc(C(=O)Nc2cc(Cl)ccc2C#N)cc1	inactive	–
O=C(Cn1sc2ccccc2c1=O)Nc1ccc(C(F)(F)F)cc1	–	23.8% (active)
O=C(Nc1cc(Cl)ccc1C(=O)O)c1ccc(OC(F)(F)F)cc1	–	13.1% (active)
O=c1c2cc([N+](=O)[O-])ccc2sn1-c1ccccc1	–	11.4% (active)
CC(C(=O)Nc1ccccc1)n1sc2ccccc2c1=O (stereo not drawn)	–	9.6%
COc1ccc(C(=O)NC(C(=O)O)c2ccccc2)cc1 (stereo not drawn)	inactive	–
CC(C)(C)c1ccc(C(=O)Nc2cc(Cl)ccc2C(=O)O)cc1	inactive	–
COc1ccc(C(=O)Nc2cc(Cl)c(C)cc2C(=O)O)cc1	–	17.6% (active)
O=C(Nc1cc(Cl)ccc1C(=O)O)c1ccc2c(c1)OCO2	inactive	–
O=C(O)c1ccccc1NC(=O)c1ccccc1C(=O)O	inactive	–
COc1ccccc1-n1sc2ccccc2c1=O	–	55% (active)
O=C(Cn1sc2ccccc2c1=O)Nc1ccc(Cl)cc1	inactive	–

Structure (SMILES)	outcome	inhibition
Cn1c2ccccc2c(=O)n1-c1ccccc1	inactive	–
O=C(Cn1sc2ccccc2c1=O)NC1CCCCC1	–	8.01%
O=c1c2ccccc2sn1-c1ccccc1F	–	28.9% (active)
COc1ccc(S(=O)(=O)Nc2cc(Cl)ccc2C(=O)O)cc1	inactive	–
CC(C)c1ccc(C(=O)Nc2cc(Cl)ccc2C(=O)O)cc1	inactive	–
COc1ccc(C(=O)Nc2cc(C(=O)O)ccc2Cl)cc1	inactive	–
COc1ccc2c(c1)CN(c1cc(Cl)ccc1C(=O)O)C2=O	inactive	–
O=C(c1ccccc1)n1sc2ccccc2c1=O	inactive	–
COc1ccc(NC(=O)Cn2sc3ccccc3c2=O)cc1	inactive	–
COc1ccc(-n2sc3ccccc3c2=O)cc1	inactive	–
O=C1c2cccc(Br)c2SCN1c1ccccc1	–	5.5%
O=C(O)c1ccc(Cl)cc1NC(=O)c1coc2ccccc12	inactive	–
COc1ccc2c(=O)n(-c3ccccc3)sc2c1	inactive	–
O=c1c2cc(F)ccc2sn1-c1ccc(Cl)cc1	–	40% (active)
COC(=O)c1ccc(Cl)cc1NS(=O)(=O)c1ccc(OC)cc1	inactive	–
O=C(Nc1ccccc1)n1sc2ccccc2c1=O	–	32.9% (active)
O=c1c2ccccc2sn1-c1ccc(Cl)cc1Cl	–	65.6% (active)
CCCCCC(=O)Nc1cc(Cl)ccc1C(=O)O	inactive	–
O=c1c2ccc(F)cc2sn1-c1ccccc1	–	37.8% (active)
